Source: ChEMBL document CHEMBL5608194, “Novel neuroprotective 5,6-dihydropyrido[2',1':2,3]imidazo[4,5-c]quinoline derivatives acting through cholinesterase inhibition and CB2 signaling modulation” (Eur J Med Chem, 2024)
Calls of active or inactive are those of the source. The rule behind the calls is not given here.

How the values were obtained:
SH-SY5Y [1] = assay: Inhibition of MPP+ induced mitochondrial superoxide radical production in human SH-SY5Y cells at 10 uM incubated for 24 hrs by MitoSOX staining based microplate reader assay (reference value: 100%); format: functional
Summary of the method: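 Neuron-like SH-SY5Y (20 000 cells/well) co-treated with 5 mM MPP+ and compound for 24 h; plates centrifuged, medium replaced by 5 μM MitoSOX in HBSS, 30 min at 37 °C, fluorescence 500/580 nm; MPP+ signal set to 100 %; triplicates on at least four independent days.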

SH-SY5Y [2] = assay: Cytotoxicity against human SH-SY5Y cells assessed as cell death at 10 uM incubated for 72 hrs by propidium iodide staining based fluorescence assay; format: toxicity
Summary of the method: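 SH-SY5Y differentiated to neuron-like phenotype with 10 μM all-trans retinoic acid for 48 h, 20 000 cells/well. Compounds from DMSO stocks (DMSO ≤0.5 %) added, then 72 h exposure. Control wells lysed with 1 % Triton X-100 for 1 min, then all wells stained with propidium iodide for fluorescence read-out. Dead-cell proportion expressed relative to Triton X-100-treated control.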

SH-SY5Y [3] = assay: Neuroprotective activity against ATRA-differentiated and 3-NPA induced cell death in human SH-SY5Y cells assessed as cell death at 0.1 uM incubated for 48 hrs by propidium iodide staining based fluorescence assay (reference value: 100%); format: functional
Summary of the method: (§1)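 ATRA-differentiated SH-SY5Y co-treated with compound and 20 mM 3-nitropropionic acid for 48 h; cell death by propidium iodide fluorescence, 3-NPA-treated signal set to 100 %.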

SH-SY5Y [4] = assay: Neuroprotective activity against ATRA-differentiated and 3-NPA induced cell death in human SH-SY5Y cells assessed as cell death at 1 uM incubated for 48 hrs by propidium iodide staining based fluorescence assay (reference value: 100%); format: functional; summary of the method: as §1
SH-SY5Y [5] = assay: Neuroprotective activity against ATRA-differentiated and 3-NPA induced cell death in human SH-SY5Y cells assessed as cell death at 10 uM incubated for 48 hrs by propidium iodide staining based fluorescence assay (reference value: 100%); format: functional; summary of the method: as §1
SH-SY5Y [6] = assay: Neuroprotective activity against ATRA-differentiated and MPP+ induced cell death in human SH-SY5Y cells assessed as cell death at 0.1 uM incubated for 24 hrs by propidium iodide staining based fluorescence assay (reference value: 100%); format: functional
Summary of the method: (§2)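 ATRA-differentiated SH-SY5Y co-treated with compound and 5 mM MPP+ for 24 h; cell death by propidium iodide fluorescence, MPP+-treated signal set to 100 %.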

SH-SY5Y [7] = assay: Neuroprotective activity against ATRA-differentiated and MPP+ induced cell death in human SH-SY5Y cells assessed as cell death at 1 uM incubated for 24 hrs by propidium iodide staining based fluorescence assay (reference value: 100%); format: functional; summary of the method: as §2
SH-SY5Y [8] = assay: Neuroprotective activity against ATRA-differentiated and MPP+ induced cell death in human SH-SY5Y cells assessed as cell death at 10 uM incubated for 24 hrs by propidium iodide staining based fluorescence assay (reference value: 100%); format: functional; summary of the method: as §2
SH-SY5Y [9] = assay: Neuroprotective activity against ATRA-differentiated and MPP+ induced cell death in human SH-SY5Y cells assessed as cell death at 10 uM by LDH release assay (reference value: 100%); format: functional
Summary of the method: (§3)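 ATRA-differentiated SH-SY5Y co-treated with 5 mM MPP+ and compound; cell death by commercial LDH release kit; MPP+ value set to 100 %; triplicates on at least three independent days.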

SH-SY5Y [10] = assay: Neuroprotective activity against ATRA-differentiated and MPP+ induced cell death in human SH-SY5Y cells assessed as cell death at 1 uM by LDH release assay (reference value: 100%); format: functional; summary of the method: as §3
SH-SY5Y [11] = assay: Neuroprotective activity against MPP+ induced cell death in human SH-SY5Y cells assessed as cell death at 10 uM by YOPRO-1 staining based assay; format: functional
Summary of the method: (§4)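 Neuron-like SH-SY5Y co-treated with compound and 5 mM MPP+ for 24 h; centrifuged at 500 × g, medium replaced by 1 μM YO-PRO1 in PBS for 15 min at room temperature; fluorescence 488/530 nm; MPP+ signal set to 100 %; triplicates on at least three independent days.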

SH-SY5Y [12] = assay: Neuroprotective activity against MPP+ induced cell death in human SH-SY5Y cells assessed as cell death at 1 uM by YOPRO-1 staining based assay; format: functional; summary of the method: as §4
SH-SY5Y [13] = assay: Neuroprotective activity against MPP+ induced cell death in human SH-SY5Y cells assessed as cell death at 1 uM incubated for 24 hrs by Cas-3, 7 staining based assay; format: functional
Summary of the method: (§5)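 Caspase-3/7 activation with Ac-DEVD-AFC substrate after 24 h co-treatment of neuron-like SH-SY5Y with compound and 5 mM MPP+; MPP+ signal set to 100 %; triplicates on at least three independent days.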

SH-SY5Y [14] = assay: Neuroprotective activity against MPP+ induced cell death in human SH-SY5Y cells assessed as cell death at 10 uM incubated for 24 hrs by Cas-3, 7 staining based assay; format: functional; summary of the method: as §5
SH-SY5Y [15] = assay: Inhibition of MPP+ induced superoxide radical production in human SH-SY5Y cells at 10 uM incubated for 24 hrs by microplate reader assay (reference value: 100%); format: functional
Summary of the method: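 Neuron-like SH-SY5Y co-treated with 5 mM MPP+ and compound for 24 h; centrifuged at 500 × g, medium replaced with 10 μM dihydroethidium in PBS for 30 min, fluorescence 500/580 nm; MPP+ signal set to 100 %; triplicates on at least four independent days.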

SH-SY5Y [16] = assay: Inhibition of MPP+ induced superoxide radical production in ATRA-differentiated human SH-SY5Y cells at 1 uM incubated for 24 hrs by MitoSOX staining based confocal laser scanning microscopy; format: functional, cell-based
Summary of the method: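 50 000 cells seeded on chamber slides, ATRA-differentiated, co-treated with 5 mM MPP+ and compound for 24 h, then stained with MitoSOX and imaged by confocal laser-scanning microscopy (63× objective).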

SH-SY5Y [17] = assay: Inhibition of MPP+ induced mitochondrial depolarization in human SH-SY5Y cells at 1 uM incubated for 2 hrs by JC10 staining based confocal laser scanning microscopy; format: functional
Summary of the method: (§6)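 ATRA-differentiated SH-SY5Y co-treated with 5 mM MPP+ and compound for 2 h; mitochondrial membrane potential by JC10 ratiometric red/green signal (plate) and confocal imaging of JC10-stained cells (50 000 cells/well slides); DMSO control set to 100 %; triplicates on three independent days.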

Acetylcholinesterase = Acetylcholinesterase (Electrophorus electricus, UniProt O42275); assay: Inhibition of electric eel AChE using acetylthiocholine as substrate by Ellman's method
Cholinesterase = Cholinesterase (Equus caballus, UniProt P81908); assay: Inhibition of equine serum BChE using butyrylthiocholine as substrate by Ellman's method
Summary of the method: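 Equine serum BChE (0.2 U/mL final) with 40 μM butyrylthiocholine and 100 μM DTNB, modified Ellman spectrophotometry; compounds from DMSO diluted in water, five inhibitor concentrations; IC50 from regression of v0/vi versus inhibitor concentration; triplicate.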

[18] = Selectivity index, ratio of IC50 for electric eel AChE to IC50 for equine serum BChE
Summary of the method: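 Ratio of IC50 values from modified Ellman spectrophotometric assays with electric eel AChE and equine serum BChE. Each used enzyme at 0.2 U/mL final, acetylthiocholine or butyrylthiocholine at 40 μM, and DTNB at 100 μM. Inhibitors were dissolved in DMSO, diluted in water, and tested at five concentrations in triplicate. IC50 came from regression of v0/vi against inhibitor concentration.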

SH-SY5Y [19] = assay: Neuroprotective activity against MPP+ induced cell death in human SH-SY5Y cells assessed as decrease in PARP1 cleavage at 1 to 10 uM incubated for 24 hrs by immunoblotting analysis; format: functional, cell-based; details: dose 1-10 µM
SH-SY5Y [20] = assay: Inhibition of MPP+ induced mitochondrial depolarization in human SH-SY5Y cells at 0.1 to 1 uM incubated for 2 hrs by JC10 staining based confocal laser scanning microscopy; format: functional, cell-based; details: dose 0.1-1 µM; summary of the method: as §6
SH-SY5Y [21] = assay: Inhibition of MPP+ induced Akt phosphorylation at Ser473 residues in human SH-SY5Y cells at 1 to 10 uM incubated for 24 hrs by Western blotting analysis; format: cell-based; details: dose 1-10 µM
Summary of the method: (§7)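 ATRA-differentiated neuron-like SH-SY5Y co-treated with 5 mM MPP+ and compound for 24 h, lysed in RIPA buffer, SDS-PAGE, transfer to nitrocellulose, immunoblot for p-Akt (Ser473) and ERK1/2; HSP90 and β-actin loading controls; ECL chemiluminescence imaged by CCD camera.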

[22] = target: Mitogen-activated protein kinase; ERK1/ERK2 (Homo sapiens) (UniProt P27361+P28482); assay: Inhibition of MPP+ induced ERK1/2 phosphorylation in human SH-SY5Y cells at 10 uM incubated for 24 hrs by Western blotting analysis; format: cell-based; summary of the method: as §7
Chain of Mitogen-activated protein kinase; ERK1/ERK2 (Homo sapiens) (P27361 whole entry, looked up): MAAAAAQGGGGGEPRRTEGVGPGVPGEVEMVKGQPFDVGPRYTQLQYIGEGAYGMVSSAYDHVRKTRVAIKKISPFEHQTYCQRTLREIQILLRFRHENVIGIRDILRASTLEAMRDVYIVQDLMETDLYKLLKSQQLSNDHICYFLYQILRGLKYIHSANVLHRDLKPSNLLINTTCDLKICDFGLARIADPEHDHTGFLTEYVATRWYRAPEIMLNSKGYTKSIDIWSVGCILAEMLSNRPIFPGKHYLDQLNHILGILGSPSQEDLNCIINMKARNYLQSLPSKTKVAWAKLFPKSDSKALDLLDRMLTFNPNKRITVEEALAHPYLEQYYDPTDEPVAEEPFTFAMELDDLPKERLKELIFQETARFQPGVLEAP
Chain of Mitogen-activated protein kinase; ERK1/ERK2 (Homo sapiens) (P28482 whole entry, looked up): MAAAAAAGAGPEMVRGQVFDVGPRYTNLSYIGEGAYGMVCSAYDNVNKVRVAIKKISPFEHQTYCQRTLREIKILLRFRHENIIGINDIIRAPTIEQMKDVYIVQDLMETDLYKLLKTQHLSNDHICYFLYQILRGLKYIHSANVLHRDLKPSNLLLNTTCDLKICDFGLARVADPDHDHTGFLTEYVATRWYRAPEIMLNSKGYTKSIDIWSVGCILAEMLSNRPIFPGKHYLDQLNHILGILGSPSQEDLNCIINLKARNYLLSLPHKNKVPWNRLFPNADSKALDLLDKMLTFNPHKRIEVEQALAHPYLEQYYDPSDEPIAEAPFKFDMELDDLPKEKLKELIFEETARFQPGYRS

Chain of Acetylcholinesterase (O42275 whole entry): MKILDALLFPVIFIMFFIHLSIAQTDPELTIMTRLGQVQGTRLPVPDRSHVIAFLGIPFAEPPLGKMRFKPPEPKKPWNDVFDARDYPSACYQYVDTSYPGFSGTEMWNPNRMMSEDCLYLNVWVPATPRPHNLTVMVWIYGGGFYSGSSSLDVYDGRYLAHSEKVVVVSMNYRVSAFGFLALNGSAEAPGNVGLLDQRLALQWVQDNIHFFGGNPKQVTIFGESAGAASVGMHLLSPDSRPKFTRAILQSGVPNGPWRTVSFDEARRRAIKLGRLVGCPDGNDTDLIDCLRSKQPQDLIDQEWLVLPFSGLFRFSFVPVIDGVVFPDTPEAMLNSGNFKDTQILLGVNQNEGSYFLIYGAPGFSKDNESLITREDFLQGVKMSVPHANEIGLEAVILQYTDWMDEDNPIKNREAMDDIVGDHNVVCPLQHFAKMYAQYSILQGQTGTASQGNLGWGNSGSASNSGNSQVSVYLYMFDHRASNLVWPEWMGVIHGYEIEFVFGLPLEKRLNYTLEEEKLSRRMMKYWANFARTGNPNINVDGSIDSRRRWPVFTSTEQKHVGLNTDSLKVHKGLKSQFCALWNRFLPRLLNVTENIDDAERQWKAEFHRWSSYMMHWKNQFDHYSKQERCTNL
Chain of Cholinesterase (P81908 whole entry): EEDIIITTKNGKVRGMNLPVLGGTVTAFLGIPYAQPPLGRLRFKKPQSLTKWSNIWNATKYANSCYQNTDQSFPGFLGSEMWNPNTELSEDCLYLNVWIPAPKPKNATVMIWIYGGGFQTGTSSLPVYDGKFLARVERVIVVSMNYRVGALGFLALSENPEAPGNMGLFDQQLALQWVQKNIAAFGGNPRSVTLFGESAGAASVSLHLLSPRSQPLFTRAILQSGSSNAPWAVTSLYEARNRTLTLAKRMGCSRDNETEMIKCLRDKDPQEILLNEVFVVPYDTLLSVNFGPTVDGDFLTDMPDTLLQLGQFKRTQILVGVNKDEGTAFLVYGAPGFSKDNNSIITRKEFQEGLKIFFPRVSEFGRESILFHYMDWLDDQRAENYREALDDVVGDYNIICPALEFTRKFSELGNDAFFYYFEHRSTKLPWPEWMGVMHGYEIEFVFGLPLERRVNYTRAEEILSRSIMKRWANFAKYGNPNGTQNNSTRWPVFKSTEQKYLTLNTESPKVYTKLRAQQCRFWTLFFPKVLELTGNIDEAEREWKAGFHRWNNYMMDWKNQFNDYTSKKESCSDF

| Compound | inhibition at 10 µM (SH-SY5Y [1]) [%] | Activity (SH-SY5Y [2]) [%] | Activity (SH-SY5Y [3]) [%] | Activity (SH-SY5Y [4]) [%] | Activity (SH-SY5Y [5]) [%] | Activity (SH-SY5Y [6]) [%] | Activity (SH-SY5Y [7]) [%] | Activity (SH-SY5Y [8]) [%] | Activity (SH-SY5Y [9]) [%] | Activity (SH-SY5Y [11]) [%] | inhibition at 10 µM (SH-SY5Y [15]) [%] | IC50 (Acetylcholinesterase) [µM] | IC50 (Cholinesterase) [µM] | Ratio IC50 [18] | also measured |
| --- | --- | --- | --- | --- | --- | --- | --- | --- | --- | --- | --- | --- | --- | --- | --- |
| Brc1ccc2nc3c(n2c1)C1(CCCC1)Nc1ccccc1-3 | 41.3 | 12.2 | 78.4 | 63.9 | 59.7 | 66.4 | 31.8 | 27.5 | 51.9 | 43.5 | 52.2 | 27 | 10.7 | 2.51 | Activity (SH-SY5Y [10]): 58.5%; Activity (SH-SY5Y [12]): 47.3%; Activity (SH-SY5Y [13]): 49.4%; Activity (SH-SY5Y [14]): 72.6%; inhibition (SH-SY5Y [16]): Active; inhibition at 1 µM (SH-SY5Y [17]): 78.5% |
| O=c1c2ccccc2[se]n1-c1ccccc1 [EBSELEN] | 63.3 | 18.3 | 118.7 | 112 | 132.9 | 99.5 | 80 | 27.5 | 59.2 | 53.4 | 57.1 | 12.7 | 12.1 | 1.05 | Activity (SH-SY5Y [19]): Active; inhibition (SH-SY5Y [20]): inactive; inhibition (SH-SY5Y [21]): inactive; inhibition [22]: inactive |
